Series [1] concerns the target Type 1 fimbrin D-mannose specific adhesin (Escherichia coli K-12, UniProt P08191). Briefly: Antagonist activity at Escherichia coli recombinant C-terminal 6His-tagged FimH-CRD with a C-terminal thrombin cleavage site expressed in Escherichia coli HM125 assessed as inhibition of streptavidin-horseradish peroxidase conjugated TM-PAA polymer binding after 3 hrs by spectrophotometry. An outline of the steps: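 Plates coated overnight at 4 °C with 10 µg/mL FimH-CRD-Th-6His in 20 mM HEPES, 150 mM NaCl, 1 mM CaCl2, pH 7.4, then blocked with 3% BSA for 2 h at 4 °C. Fourfold serial dilutions in buffer with 5% DMSO plus 0.5 µg/mL streptavidin-peroxidase TM-PAA polymer, 3 h at 25 °C. ABTS for 4 min, stopped with oxalic acid, OD 415 nm. Duplicates, repeated at least twice; n-heptyl α-D-mannoside on each plate; IC50 from curve fit.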

A short description of series [2]: Antagonist activity at Escherichia coli […] FimH assessed as disaggregation of microorganism from guinea pig erythrocytes measured for 1400 secs by aggregometry. Conditions: read-out: IC50. The format is functional. An outline of the steps:
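E. coli UTI89 and guinea pig erythrocytes (separated on Histopaque), each adjusted to OD600 of 4 (1.9 × 10⁸ CFU/mL and 2.2 × 10⁶ cells/mL). Aggregation read as optical density at 740 nm, 37 °C, stirring at 1000 rpm. Instrument calibrated with protein-poor plasma in PBS as 100% and protein-rich plasma with erythrocytes as 0%. Triplicates; IC50 from area under the disaggregation curve.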

The next series deals with Escherichia coli. Put plainly: Ratio of compound IC50 to n-heptyl alpha-D-mannopyranoside IC50 for Escherichia coli […] FimH assessed as disaggregation of microorganism from guinea pig erythrocytes measured for 1400 secs by aggregometry.
The target of series [3] is Type 1 fimbrin D-mannose specific adhesin (Escherichia coli K-12) (UniProt P08191). Put plainly: Ratio of compound IC50 to n-heptyl alpha-D-mannopyranoside IC50 for Escherichia coli recombinant C-terminal 6His-tagged FimH-CRD with a C-terminal thrombin cleavage site expressed in Escherichia coli HM125 assessed as inhibition of streptavidin-horseradish peroxidase conjugated TM-PAA polymer binding after 3 hrs by spectrophotometry. In outline:
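FimH-CRD-Th-6His from E. coli HM125, purified on Ni-NTA, coated at 10 µg/mL in assay buffer (20 mM HEPES, 150 mM NaCl, 1 mM CaCl2, pH 7.4) overnight at 4 °C. Wells blocked with 3% BSA for 2 h at 4 °C. Four-fold serial dilutions of compound in buffer with 5% DMSO were added with streptavidin-peroxidase-coupled TM-PAA polymer (0.5 µg/mL). Plates were incubated 3 h at 25 °C, 350 rpm. ABTS was developed 4 min, stopped with 2% oxalic acid, and read at 415 nm. Each compound was run in duplicate and repeated at least twice. IC50 is the concentration that halves maximal specific TM-PAA binding. rIC50 is compound IC50 divided by the IC50 of n-heptyl α-D-mannopyranoside run on the same plate.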

Series [4] can be described thus: Thermodynamic solubility of the compound at pH 6.5 after 24 hrs by shake flask method using LC-MS analysis. The format is physicochemical. Conditions: buffer, read-out: Therm_solubility. In outline: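 1 mg solid shaken in 250 µL 50 mM phosphate buffer, pH 6.5: sonicated 15 min, shaken at 600 rpm and 25 °C for 2 h, then left 24 h. pH measured, then filtered by centrifugation. Filtrate diluted and quantified by LC-MS against a six-point calibration from 0.1 to 10 µg/mL.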

The nature of series [5]: Permeability of the compound assessed as membrane retention at pH 5 to 7.4 after 16 hrs by PAMPA assay. Conditions: pH 5, 16 h. The class given is ADME. An outline of the steps:
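PAMPA sandwich: donor wells with compound solution, acceptor filter impregnated with GIT-0 lipid and filled with acceptor sink buffer. Incubated undisturbed for 16 h. Donor and acceptor samples quantified by UV spectroscopy and LC-MS; log Pe and membrane retention calculated from these.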
(In general: The PAMPA barrier holds no transporters, so it reflects passive diffusion.)

Series [6] in a line: Octanol-phosphate buffer distribution coefficient, log D of the compound at pH 7.4 after 2 hrs by shake flask method using LC-MS analysis. The format is physicochemical. In outline: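 Miniaturized shake flask. Phosphate buffer (0.1 M, pH 7.4) and 1-octanol mutually saturated. Analyte at 1 µM in buffer, overlaid with octanol at two volume ratios chosen by ALOGPS-predicted logP, three determinations per ratio.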

The record followed here is ChEMBL document CHEMBL1914456, “Design, synthesis and biological evaluation of mannosyl triazoles as FimH antagonists” (Bioorg Med Chem, 2011).

Molecules are shown by their SMILES. ≈ marks a conversion by molar mass, not a printed value.

Type 1 fimbrin D-mannose specific adhesin (Escherichia coli K-12), sequence (P08191 whole entry): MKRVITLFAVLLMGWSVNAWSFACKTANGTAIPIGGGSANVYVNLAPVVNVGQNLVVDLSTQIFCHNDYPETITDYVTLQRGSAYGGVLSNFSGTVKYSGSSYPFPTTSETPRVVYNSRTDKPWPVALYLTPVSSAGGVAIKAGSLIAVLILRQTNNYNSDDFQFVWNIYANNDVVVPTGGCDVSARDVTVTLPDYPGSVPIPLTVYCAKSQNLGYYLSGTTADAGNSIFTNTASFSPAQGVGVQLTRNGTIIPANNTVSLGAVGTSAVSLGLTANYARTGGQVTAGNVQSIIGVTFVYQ
Type 1 fimbrin D-mannose specific adhesin, sequence (P08191 whole entry): as above

Regarding `Nc1ccc(-n2cc(CO[C@H]3O[C@H](CO)[C@@H](O)[C@H](O)[C@@H]3O)nn2)cc1`, the values for the IC50 in series [1] and in series [2] were 420 nM and 299000 nM, respectively. Besides, the Ratio IC50 in the series with Escherichia coli was found to be 3.9; in series [3], 6.4. The solubility thermodynamic at 24 h in series [4] is > 2000 µg/mL. The R% in series [5] amounted to 4%. The molecule also showed a logD at 2 h in series [6] of 0.2.

`OC[C@H]1O[C@H](OCCc2cn(-c3ccncc3)nn2)[C@@H](O)[C@@H](O)[C@@H]1O`: the IC50 in series [1] is 153 nM; in series [2], 277000 nM. Also, the Ratio IC50 came out at 3.6 in the series with Escherichia coli and 2.3 in series [3]. The solubility thermodynamic at 24 h in series [4] was > 3000 µg/mL. Besides, the R% in series [5] is recorded as 4.3%. In series [6], the logD at 2 h is < -1.5.

In the case of `OC[C@H]1O[C@H](n2cc(-c3ccc(C(F)(F)F)cc3)nn2)[C@@H](O)[C@@H](O)[C@@H]1O`, the concentration for half-maximal inhibition (IC50) came out at 144 nM in series [1] and 249000 nM in series [2]. For the same molecule, the results for the Ratio IC50 (with Escherichia coli; in series [3]) were 3.2 and 2.2, respectively. Also, the solubility thermodynamic at 24 h in series [4] amounted to 159 µg/mL (≈ 0.424 mM). The R% in series [5] amounted to 17.2%. The same molecule yielded a logD at 2 h in series [6] of 1.45.

As for `Cc1ccc(-c2cn([C@H]3O[C@H](CO)[C@@H](O)[C@H](O)[C@@H]3O)nn2)cc1`, the results for the IC50 in series [1] and in series [2] were 248 nM and 289000 nM, respectively. Besides, the Ratio IC50 with Escherichia coli was found to be 3.7; in series [3] it was 3.8. The solubility thermodynamic at 24 h in series [4] was 445 µg/mL (≈ 1.38 mM). Also, in series [5], the R% turned out to be 11.5%. This molecule yielded a logD at 2 h in series [6] of 0.91.

`OC[C@H]1O[C@H](OCCc2cn(-c3ccc(F)cc3)nn2)[C@@H](O)[C@@H](O)[C@@H]1O`: the IC50 came out at 196 nM in series [1] and 216000 nM in series [2]. For the same molecule, the Ratio IC50 in the series on Escherichia coli was determined as 2.8; in series [3], 3. Further, the solubility thermodynamic at 24 h in series [4] is > 3000 µg/mL. The R% in series [5] came out at 4%. Further, the logD at 2 h in series [6] was -0.21.

For `CCCCCCCO[C@H]1O[C@H](CO)[C@@H](O)[C@H](O)[C@@H]1O`, the IC50 in series [1] stood at 65.6 nM. In addition, in the series on Escherichia coli, the Ratio IC50 was determined as 1. Besides, in series [4], the solubility thermodynamic at 24 h is > 3000 µg/mL. In addition, the R% in series [5] was determined as 21%. Moreover, in series [6], the logD at 2 h was found to be 1.65.

Broadly, the IC50 is the concentration at which inhibition is half-maximal. What is called logD is lipophilicity at a set pH, counting ionised and neutral species.
